Results taken from ChEMBL document CHEMBL3286203, “Reactive oxygen species (ROS) inducible DNA cross-linking agents and their effect on cancer cells and normal lymphocytes” (J Med Chem, 2014).
The source made the active and inactive calls. The rule behind the calls is not given here.

How the values were obtained:
U-251 = assay: Cytotoxicity against human U251 cells assessed as growth inhibition at 10 uM after 48 hrs by SRB assay; format: functional, cell-based
In short: (§1)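 NCI-60 DTP human tumour line screen. Cells grown in RPMI 1640 with 5% fetal bovine serum and 2 mM L-glutamine, plated at 5000–40 000 cells/well according to doubling time. Single dose of 10 μM for 48 h at 37 °C, 5% CO2, 95% air, 100% humidity, two plates per line. Read-out is growth percent.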

SK-OV-3 = assay: Cytotoxicity against human SKOV3 cells assessed as growth inhibition at 10 uM after 48 hrs by SRB assay; format: functional, cell-based
In short: (§2)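 Single-dose screen run by the NCI Developmental Therapeutics Program (NCI-60). Cells were grown in RPMI 1640 with 5% fetal bovine serum and 2 mM L-glutamine. They were plated at 5000–40 000 cells/well, depending on doubling time. Each line was run in two plates and exposed to 10 μM drug for 48 h at 37 °C, 5% CO2, 100% humidity. Read-out was growth percent.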

HCT-116 = assay: Cytotoxicity against human HCT116 cells assessed as growth inhibition at 10 uM after 48 hrs by SRB assay; format: functional, cell-based
In short: (§3)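 NCI DTP 60-cell-line screen run at the NCI. Cells were grown in RPMI 1640 with 5% FBS and 2 mM L-glutamine. They were seeded at 5000–40 000 cells/well depending on doubling time and grown in two plates per line. Each was exposed to a single 10 μM dose for 48 h at 37 °C, 5% CO2, 95% air, 100% humidity. Read-out was percent growth.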

PC-3 = assay: Cytotoxicity against human PC3 cells assessed as growth inhibition at 10 uM after 48 hrs by SRB assay; format: functional, cell-based; in short: as §2
HCC 2998 = assay: Cytotoxicity against human HCC2998 cells assessed as growth inhibition at 10 uM after 48 hrs by SRB assay; format: functional, cell-based; in short: as §3
SK-MEL-5 = assay: Cytotoxicity against human SK-MEL-5 cells assessed as growth inhibition at 10 uM after 48 hrs by SRB assay; format: functional, cell-based; in short: as §2
SN12C = assay: Cytotoxicity against human SN12C cells assessed as growth inhibition at 10 uM after 48 hrs by SRB assay; format: functional, cell-based; in short: as §1
OVCAR-5 = assay: Cytotoxicity against human OVCAR5 cells assessed as growth inhibition at 10 uM after 48 hrs by SRB assay; format: functional, cell-based; in short: as §2
KM12 = assay: Cytotoxicity against human KM12 cells assessed as growth inhibition at 10 uM after 48 hrs by SRB assay; format: functional, cell-based; in short: as §3
BT-549 = assay: Cytotoxicity against human BT549 cells assessed as growth inhibition at 10 uM after 48 hrs by SRB assay; format: functional, cell-based; in short: as §3
A498 = assay: Cytotoxicity against human A498 cells assessed as growth inhibition at 10 uM after 48 hrs by SRB assay; format: functional, cell-based; in short: as §3
HL-60(TB) = assay: Cytotoxicity against human HL-60(TB) cells assessed as growth inhibition at 10 uM after 48 hrs by SRB assay; format: functional, cell-based; in short: as §3
M14 = assay: Cytotoxicity against human M14 cells assessed as growth inhibition at 10 uM after 48 hrs by SRB assay; format: functional, cell-based; in short: as §3
COLO 205 = assay: Cytotoxicity against human COLO205 cells assessed as growth inhibition at 10 uM after 48 hrs by SRB assay; format: functional, cell-based; in short: as §3
SW-620 = assay: Cytotoxicity against human SW620 cells assessed as growth inhibition at 10 uM after 48 hrs by SRB assay; format: functional, cell-based; in short: as §1
NCI-H23 = assay: Cytotoxicity against human NCI-H23 cells assessed as growth inhibition at 10 uM after 48 hrs by SRB assay; format: functional, cell-based; in short: as §2
NCI-H460 = assay: Cytotoxicity against human NCI-H460 cells assessed as growth inhibition at 10 uM after 48 hrs by SRB assay; format: functional, cell-based; in short: as §2
SF-295 = assay: Cytotoxicity against human SF295 cells assessed as growth inhibition at 10 uM after 48 hrs by SRB assay; format: functional, cell-based; in short: as §2
MCF7 = assay: Cytotoxicity against human MCF7 cells assessed as growth inhibition at 10 uM after 48 hrs by SRB assay; format: functional, cell-based; in short: as §2
HOP-62 = assay: Cytotoxicity against human HOP62 cells assessed as growth inhibition at 10 uM after 48 hrs by SRB assay; format: functional, cell-based; in short: as §3
OVCAR-3 = assay: Cytotoxicity against human OVCAR3 cells assessed as growth inhibition at 10 uM after 48 hrs by SRB assay; format: functional, cell-based; in short: as §2
UACC-257 = assay: Cytotoxicity against human UACC257 cells assessed as growth inhibition at 10 uM after 48 hrs by SRB assay; format: functional, cell-based; in short: as §1
Malme-3M = assay: Cytotoxicity against human MALME-3M cells assessed as growth inhibition at 10 uM after 48 hrs by SRB assay; format: functional, cell-based; in short: as §3
NCI-H522 = assay: Cytotoxicity against human NCI-H522 cells assessed as growth inhibition at 10 uM after 48 hrs by SRB assay; format: functional, cell-based; in short: as §2
RPMI-8226 = assay: Cytotoxicity against human RPMI8226 cells assessed as growth inhibition at 10 uM after 48 hrs by SRB assay; format: functional, cell-based; in short: as §2
OVCAR-4 = assay: Cytotoxicity against human OVCAR4 cells assessed as growth inhibition at 10 uM after 48 hrs by SRB assay; format: functional, cell-based; in short: as §2
SNB-75 = assay: Cytotoxicity against human SNB75 cells assessed as growth inhibition at 10 uM after 48 hrs by SRB assay; format: functional, cell-based; in short: as §1
CAKI-1 = assay: Cytotoxicity against human Caki1 cells assessed as growth inhibition at 10 uM after 48 hrs by SRB assay; format: functional, cell-based; in short: as §3
SNB-19 = assay: Cytotoxicity against human SNB19 cells assessed as growth inhibition at 10 uM after 48 hrs by SRB assay; format: functional, cell-based; in short: as §1
NCI/ADR-RES = assay: Cytotoxicity against human NCI-ADR-RES cells assessed as growth inhibition at 10 uM after 48 hrs by SRB assay; format: functional, cell-based; in short: as §2
MDA-MB-435 = assay: Cytotoxicity against human MDA-MB-435 cells assessed as growth inhibition at 10 uM after 48 hrs by SRB assay; format: functional, cell-based; in short: as §2
[1] = Induction of [32P]-labeled 49-mer oligonucleotide duplex DNA 12 with GNC sequence at terminus (unknown origin) interstrand cross-linking at 1 mM after 16 hrs by PAGE in presence of H2O2
In short: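 32P-labelled 12a (1.0 μM) annealed with 1.5 equiv of 12b in 10 mM potassium phosphate pH 7 / 100 mM NaCl (65 °C for 3 min, then slow cooling). Duplex incubated with compound (final 1 μM–5 mM), with or without H2O2, in NaCl and potassium phosphate pH 8 at room temperature for 16 h. Quenched in formamide; 20% denaturing PAGE.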

OVCAR-8 = assay: Cytotoxicity against human OVCAR8 cells assessed as growth inhibition at 10 uM after 48 hrs by SRB assay; format: functional, cell-based; in short: as §2
UACC-62 = assay: Cytotoxicity against human UACC62 cells assessed as growth inhibition at 10 uM after 48 hrs by SRB assay; format: functional, cell-based; in short: as §1
EKVX = assay: Cytotoxicity against human EKVX cells assessed as growth inhibition at 10 uM after 48 hrs by SRB assay; format: functional, cell-based; in short: as §3
HT-29 = assay: Cytotoxicity against human HT-29 cells assessed as growth inhibition at 10 uM after 48 hrs by SRB assay; format: functional, cell-based; in short: as §3
Hs-578T = assay: Cytotoxicity against human Hs578T cells assessed as growth inhibition at 10 uM after 48 hrs by SRB assay; format: functional, cell-based; in short: as §3

CC1(C)OB(c2ccc(N(CCCl)CCBr)cc2)OC1(C)C
growth inhibition (GI) (U-251): Active | growth inhibition (GI) (SK-OV-3): Active | growth inhibition (GI) (HCT-116): Active | growth inhibition (GI) (PC-3): Active | growth inhibition (GI) (HCC 2998): Active | growth inhibition (GI) (SK-MEL-5): Active | growth inhibition (GI) (SN12C): Active | growth inhibition (GI) (OVCAR-5): Active | growth inhibition (GI) (KM12): Active | growth inhibition (GI) (BT-549): Active | growth inhibition (GI) (A498): Active | growth inhibition (GI) (HL-60(TB)): Active | growth inhibition (GI) (M14): Active | growth inhibition (GI) (COLO 205): Active | growth inhibition (GI) (SW-620): Active | growth inhibition (GI) (NCI-H23): Active | growth inhibition (GI) (NCI-H460): Active | growth inhibition (GI) (SF-295): Active | growth inhibition (GI) (MCF7): Active | growth inhibition (GI) (HOP-62): Active | growth inhibition (GI) (OVCAR-3): Active | growth inhibition (GI) (UACC-257): Active | growth inhibition (GI) (Malme-3M): Active | growth inhibition (GI) (NCI-H522): Active | growth inhibition (GI) (RPMI-8226): Active | growth inhibition (GI) (OVCAR-4): Active | growth inhibition (GI) (SNB-75): Active | growth inhibition (GI) (CAKI-1): Active | growth inhibition (GI) (SNB-19): Active | growth inhibition (GI) (NCI/ADR-RES): Active | growth inhibition (GI) (MDA-MB-435): Active | Activity [1]: 37% | growth inhibition (GI) (OVCAR-8): Active | growth inhibition (GI) (UACC-62): Active | growth inhibition (GI) (EKVX): Active | growth inhibition (GI) (HT-29): Active | growth inhibition (GI) (Hs-578T): Active

CC1(C)OB(c2ccc(N(CCBr)CCOS(C)(=O)=O)cc2)OC1(C)C
growth inhibition (GI) (U-251): Active | growth inhibition (GI) (SK-OV-3): Active | growth inhibition (GI) (HCT-116): Active | growth inhibition (GI) (PC-3): Active | growth inhibition (GI) (HCC 2998): Active | growth inhibition (GI) (SK-MEL-5): Active | growth inhibition (GI) (SN12C): Active | growth inhibition (GI) (OVCAR-5): Active | growth inhibition (GI) (KM12): Active | growth inhibition (GI) (BT-549): Active | growth inhibition (GI) (A498): Active | growth inhibition (GI) (HL-60(TB)): Active | growth inhibition (GI) (M14): Active | growth inhibition (GI) (COLO 205): Active | growth inhibition (GI) (SW-620): Active | growth inhibition (GI) (NCI-H23): Active | growth inhibition (GI) (NCI-H460): Active | growth inhibition (GI) (SF-295): Active | growth inhibition (GI) (MCF7): Active | growth inhibition (GI) (HOP-62): Active | growth inhibition (GI) (OVCAR-3): Active | growth inhibition (GI) (UACC-257): Active | growth inhibition (GI) (Malme-3M): Active | growth inhibition (GI) (NCI-H522): Active | growth inhibition (GI) (RPMI-8226): Active | growth inhibition (GI) (OVCAR-4): Active | growth inhibition (GI) (SNB-75): Active | growth inhibition (GI) (CAKI-1): Active | growth inhibition (GI) (SNB-19): Active | growth inhibition (GI) (NCI/ADR-RES): Active | growth inhibition (GI) (MDA-MB-435): Active | Activity [1]: 37% | growth inhibition (GI) (OVCAR-8): Active | growth inhibition (GI) (UACC-62): Active | growth inhibition (GI) (EKVX): Active | growth inhibition (GI) (HT-29): Active | growth inhibition (GI) (Hs-578T): Active

CC1(C)OB(c2ccc(COC(=O)N(CCCl)CCCl)cc2)OC1(C)C
growth inhibition (GI) (U-251): inactive | growth inhibition (GI) (SK-OV-3): inactive | growth inhibition (GI) (HCT-116): inactive | growth inhibition (GI) (PC-3): inactive | growth inhibition (GI) (HCC 2998): inactive | growth inhibition (GI) (SK-MEL-5): inactive | growth inhibition (GI) (SN12C): inactive | growth inhibition (GI) (OVCAR-5): inactive | growth inhibition (GI) (KM12): inactive | growth inhibition (GI) (BT-549): inactive | growth inhibition (GI) (A498): inactive | growth inhibition (GI) (HL-60(TB)): inactive | growth inhibition (GI) (M14): inactive | growth inhibition (GI) (COLO 205): inactive | growth inhibition (GI) (SW-620): inactive | growth inhibition (GI) (NCI-H23): inactive | growth inhibition (GI) (NCI-H460): inactive | growth inhibition (GI) (SF-295): inactive | growth inhibition (GI) (MCF7): inactive | growth inhibition (GI) (HOP-62): inactive | growth inhibition (GI) (OVCAR-3): inactive | growth inhibition (GI) (UACC-257): inactive | growth inhibition (GI) (Malme-3M): inactive | growth inhibition (GI) (NCI-H522): inactive | growth inhibition (GI) (RPMI-8226): inactive | growth inhibition (GI) (OVCAR-4): inactive | growth inhibition (GI) (SNB-75): inactive | growth inhibition (GI) (CAKI-1): inactive | growth inhibition (GI) (SNB-19): inactive | growth inhibition (GI) (NCI/ADR-RES): inactive | growth inhibition (GI) (MDA-MB-435): inactive | Activity [1]: inactive | growth inhibition (GI) (OVCAR-8): inactive | growth inhibition (GI) (UACC-62): inactive | growth inhibition (GI) (EKVX): inactive | growth inhibition (GI) (HT-29): inactive | growth inhibition (GI) (Hs-578T): inactive
